Assay results as given in the RNAGym collection of RNA variant scans (doi:10.1126/science.aae0568).
Fewer inactive variants are shown than the library holds.

B1: tRNA (parent)
chain: GUUCCGUUGGCGUAAUGGUAACGCGUCUCCCUCCUAAGGAGAAGACUGCGGGUUCGAGUCCCGUACGGAACG

Variants of: B1
Test: yeast fitness relative to wild type (ratio to wild type); higher = fitter; tRNA-Arg(CCU), competitive growth, 37 C, YPD
Outline: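 Gene amplicons from the start population and from each of six end populations were read by 100-nucleotide paired-end sequencing. Those end populations came from pooled Saccharomyces cerevisiae strains carrying tRNA-Arg(CCU) gene variants at the native locus, competed in YPD at 37°C for 24 hours. Fitness relative to wild type was worked out from changes in genotype frequencies. Genotypes needed ≥ 100 starting reads, and estimates < 0.5 were set to 0.5.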

Variant | yeast fitness
C4A G17A G41A | 0.525
C4A G17A G41A A57C | ≤ 0.5
C4A G17A G41A C61U G63U G68A | ≤ 0.5
C4A G17A G41A C66U | 0.508
C4A G17A G41A G67A | ≤ 0.5
C4A G17A G51A C60G A70U | ≤ 0.5
C4A G17C A20G C31G A37C | ≤ 0.5
C4A G17C A20U C22U | ≤ 0.5
C4A G17C A21U C33G | 0.517
C4A G17C A36U G39A A42C G50U G63A | 0.589
C4A G17C C31G A37C | 0.748
C4A G17C C49U C62G | ≤ 0.5
C4A G17C G23C A45C | 0.527
C4A G17C G23C A45C A70G | ≤ 0.5
C4A G17C G23C U53A | ≤ 0.5
C4A G17C G50A G51A | ≤ 0.5
C4A G17C G51C G58A | ≤ 0.5
C4A G17C G56A | ≤ 0.5
C4A G17C U19C A21U C33G | ≤ 0.5
C4A G18A A20C U26G C27U C49U | ≤ 0.5
C4A G18A C22U G44C C46U C49U | ≤ 0.5
C4A G18A C27A A37C C61A | ≤ 0.5
C4A G18A C27A A37C G56A G68U | ≤ 0.5
C4A G18A C29U C66A | ≤ 0.5

Variant | yeast fitness
C4A G18A G44C C46U C49U | ≤ 0.5
C4A G18A G44C C46U C49U G67A A70U | ≤ 0.5
C4A G18A U59G | 0.657
C4A G18C C24U C29U C34A | 0.592
C4A G18C C29A C31A A57G | ≤ 0.5
C4A G18C C29A C31A A70C | ≤ 0.5
C4A G18C C29A C31A C66U | ≤ 0.5
C4A G18C C61U | ≤ 0.5
C4A G23A | 0.89
C4A G23A C24G | ≤ 0.5
C4A G23A C29U C34G G38C | ≤ 0.5
C4A G23A C30U C31G A40C | ≤ 0.5
C4A G23A C31G A40C | 0.52
C4A G23A C31G A40C G48C C66A | ≤ 0.5
C4A G23A C33G G58C | ≤ 0.5
C4A G23A C33G G63C A65U | ≤ 0.5
C4A G23A G25C G51A | 0.607
C4A G23A U28A A57G | ≤ 0.5
C4A G23C | 0.77
C4A G23C A65G | 0.569
C4A G23C C31U C34G A43G A45C A57U | ≤ 0.5
C4A G23C C49U G58A A69C | 0.535
C4A G23C C61A C62U C66U | ≤ 0.5
C4A G23C G50A A57G | 0.62

Variant | yeast fitness
C4A G23C G56C U59A A65G | ≤ 0.5
C4A G25A A40C A65C | ≤ 0.5
C4A G25A A45U | 0.593
C4A G25A C29A A37G G50C U59A | ≤ 0.5
C4A G25C | 0.833
C4A G25C C29G G41A C49U A65G C66U | ≤ 0.5
C4A G25C C61G | 0.711
C4A G25C U26A C61A | ≤ 0.5
C4A G38A | 0.805
C4A G38A C55G | ≤ 0.5
C4A G38C C55G A69C | ≤ 0.5
C4A G39A | 0.914
C4A G39A G52C C55G | ≤ 0.5
C4A G39C G41C | ≤ 0.5
C4A G39C G51A | ≤ 0.5
C4A G44A C46U U53C C62U | ≤ 0.5
C4A G44A C49U U54G C66U A70C | 0.503
C4A G44C | 0.742
C4A G44C A57C | ≤ 0.5
C4A G48A | 0.964
C4A G48A A65C | 0.618
C4A G48A C61U | 0.661
C4A G50A A70G | 0.57
C4A G51A A70G | 0.58

Variant | yeast fitness
C4A G52C | 0.661
C4A G52C A57C G63C | 0.56
C4A G52C C62U | ≤ 0.5
C4A G52C C66U | ≤ 0.5
C4A G56C C66U | ≤ 0.5
C4A G63A | 0.938
C4A G63A A65U | ≤ 0.5
C4A G63U | 0.624
C4A G67A | 0.781
C4A G67U A69G | 0.751
C4A G68A | 0.962
C4A G68U | 0.831
C4A U7A | 0.679
C4A U7A A14G G17C A36G C61U | ≤ 0.5
C4A U7A A14G G17C C61U | 0.543
C4A U7A C11U C31U U59A | ≤ 0.5
C4A U7A C31A | 0.678
C4A U7A C31U C61G | ≤ 0.5
C4A U7A U8G A45C | ≤ 0.5
C4A U7A U59A | ≤ 0.5
C4A U7C A15G C30A A57C | ≤ 0.5
C4A U7C A36G G41A C49A G67U | ≤ 0.5
C4A U7C A45C C61G | ≤ 0.5
C4A U7C C27U U53A | ≤ 0.5

Variant | yeast fitness
C4A U7C G41A C49A | 0.504
C4A U7C U26G A65C | 0.59
C4A U7G G12C C29A C30U C34U C61U C66A | ≤ 0.5
C4A U8A C24U C55U G68C | ≤ 0.5
C4A U8A C24U G44A A70C | ≤ 0.5
C4A U8A G12C U19C C30U U47A A65U | ≤ 0.5
C4A U8A G17C C31U | 0.558
C4A U8C A15C C31U G48C A65C | 0.608
C4A U8C G58A | ≤ 0.5
C4A U8C U19A C27U G38C C55U | ≤ 0.5
C4A U8G A14U A70U | ≤ 0.5
C4A U13A | 0.595
C4A U13A A14C A43U | 0.601
C4A U13A A21G G58C G68A | 0.607
C4A U13A C30A U32C C61G G68C | ≤ 0.5
C4A U13A G18A G52A C55G | ≤ 0.5
C4A U13C C30U A40G C55A G63C A65C | ≤ 0.5
C4A U13C G23C C34G A40G A45G U53C U64A | ≤ 0.5
C4A U13C U32G | 0.571
C4A U13G | 0.619
C4A U13G A40G A45U U47A | ≤ 0.5
C4A U13G A45U U47A | 0.616
C4A U13G A45U U47A U59C | ≤ 0.5
C4A U16A A43C | ≤ 0.5

Variant | yeast fitness
C4A U16A C29G C55U C66U | ≤ 0.5
C4A U16A U32C C62U A70U | ≤ 0.5
C4A U16C C27G A42G U53A | ≤ 0.5
C4A U16C G17A | 0.567
C4A U16C G17A A40C A43U U47A C60A | ≤ 0.5
C4A U16C G17A A69U | ≤ 0.5
C4A U16C G17A C31U U54A | ≤ 0.5
C4A U16C G17A C62A | ≤ 0.5
C4A U16G | 0.651
C4A U16G C22U G23U A42C G50C C66U | ≤ 0.5
C4A U16G C22U G23U A42C G50C G63C G68C | 0.604
C4A U16G C24U G48A | 0.643
C4A U16G G52C U64A | ≤ 0.5
C4A U19A | 0.854
C4A U19A A69C | 0.602
C4A U19A G44A U53C A70U | ≤ 0.5
C4A U19C U35C | 0.685
C4A U19G | 0.742
C4A U19G A45G C46U | ≤ 0.5
C4A U19G C31G A45C C46G | 0.555
C4A U19G C31G A45C C46G G56C G63A U64C G67C | ≤ 0.5
C4A U19G U35C | ≤ 0.5
C4A U26A C34G G38A G68C | ≤ 0.5
C4A U26C A65C | ≤ 0.5

Variant | yeast fitness
C4A U26G C66U | ≤ 0.5
C4A U26G G44C G58A | 0.535
C4A U26G G44C G58A U59C G68C | ≤ 0.5
C4A U28A | 0.761
C4A U28A C30A C49G A70C | ≤ 0.5
C4A U28A C31G A40U A65U G68C | ≤ 0.5
C4A U28C A42G A65U A69C | ≤ 0.5
C4A U28C G56A C61U | ≤ 0.5
C4A U32A | 0.876
C4A U32C A40U | 0.517
C4A U32C A43C | 0.57
C4A U32C C33U C49G | ≤ 0.5
C4A U32C C46G | 0.599
C4A U32C C66U | 0.707
C4A U32C G58C | 0.588
C4A U32C G67A | 0.655
C4A U32C G68C | 0.867
C4A U32G A45G C49U A70U | ≤ 0.5
C4A U35A A37U | ≤ 0.5
C4A U35C | 0.834
C4A U35C C66A | ≤ 0.5
C4A U35C G48C C55U G56A C62U | ≤ 0.5
C4A U35C U64G | ≤ 0.5
